For assay [1], the target named is T1, E-selectin (Homo sapiens) (UniProt P16581).
T1 sequence (whole entry): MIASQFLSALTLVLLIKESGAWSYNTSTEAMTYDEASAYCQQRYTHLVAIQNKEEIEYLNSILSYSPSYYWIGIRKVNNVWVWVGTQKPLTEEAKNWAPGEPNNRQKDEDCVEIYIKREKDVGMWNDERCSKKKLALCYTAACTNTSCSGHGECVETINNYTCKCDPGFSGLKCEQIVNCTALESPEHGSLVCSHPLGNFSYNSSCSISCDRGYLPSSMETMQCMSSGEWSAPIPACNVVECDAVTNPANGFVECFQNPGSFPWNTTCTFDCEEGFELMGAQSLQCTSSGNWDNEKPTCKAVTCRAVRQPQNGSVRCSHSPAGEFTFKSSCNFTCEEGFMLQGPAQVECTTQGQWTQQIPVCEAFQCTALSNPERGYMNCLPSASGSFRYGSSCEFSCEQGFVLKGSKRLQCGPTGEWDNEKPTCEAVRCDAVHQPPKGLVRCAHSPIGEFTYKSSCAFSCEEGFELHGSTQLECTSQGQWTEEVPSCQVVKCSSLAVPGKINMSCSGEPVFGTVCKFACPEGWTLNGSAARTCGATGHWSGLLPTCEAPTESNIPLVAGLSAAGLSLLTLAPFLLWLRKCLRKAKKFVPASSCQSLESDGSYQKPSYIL
In words: In vitro inhibitory activity against sialyl Lewis X expressing HL60 cell binding to recombinant human E-selectin at 1 mM concentration. Format: cell-based. Conditions: HL-60. The procedure, abridged: (§1)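 Human E-selectin (lectin, EGF and two complement repeats) fused to mouse IgG was captured on anti-mouse IgG magnetic beads overnight at 4 °C. Wells were pre-blocked with 3% BSA/PBS. Compound in PBS was mixed with calcein-labelled HL60 cells (10⁷/mL, RPMI 1640 + 10% FCS) and beads (4 × 10⁶/mL) for 10 min at room temperature. Unbound cells were removed magnetically with two PBS washes, and bound cells were lysed in 1% NP40.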

In assay [2] the target is T2, P-selectin (Homo sapiens) (UniProt P16109).
T2 sequence (whole entry): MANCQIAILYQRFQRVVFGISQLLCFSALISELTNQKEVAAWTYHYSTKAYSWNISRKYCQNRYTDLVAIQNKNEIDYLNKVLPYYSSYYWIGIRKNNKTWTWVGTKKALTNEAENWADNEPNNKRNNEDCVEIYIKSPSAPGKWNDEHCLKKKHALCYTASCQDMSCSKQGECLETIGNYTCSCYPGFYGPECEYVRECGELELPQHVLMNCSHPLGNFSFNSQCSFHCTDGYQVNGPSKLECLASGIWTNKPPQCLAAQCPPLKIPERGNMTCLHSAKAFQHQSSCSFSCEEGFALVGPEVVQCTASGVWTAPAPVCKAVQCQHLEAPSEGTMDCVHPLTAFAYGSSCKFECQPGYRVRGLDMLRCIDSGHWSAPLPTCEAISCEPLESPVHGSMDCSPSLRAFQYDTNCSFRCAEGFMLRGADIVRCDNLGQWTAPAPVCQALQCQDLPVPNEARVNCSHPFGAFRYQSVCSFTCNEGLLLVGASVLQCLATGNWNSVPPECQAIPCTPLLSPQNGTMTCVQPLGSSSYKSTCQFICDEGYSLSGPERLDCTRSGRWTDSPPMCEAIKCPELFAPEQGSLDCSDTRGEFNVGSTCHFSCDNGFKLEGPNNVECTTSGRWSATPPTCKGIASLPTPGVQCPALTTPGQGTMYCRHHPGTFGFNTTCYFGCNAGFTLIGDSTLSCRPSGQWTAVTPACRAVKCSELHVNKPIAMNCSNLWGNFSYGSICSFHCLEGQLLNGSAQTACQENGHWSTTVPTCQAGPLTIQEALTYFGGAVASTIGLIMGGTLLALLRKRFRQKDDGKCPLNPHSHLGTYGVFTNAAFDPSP
In words: In vitro inhibitory activity against sialyl Lewis X expressing HL60 cell binding Selectin P at 20 mM concentration. Format: cell-based. The note with it: HL-60.

Assay [3] has as its target T3, L-selectin (Mus musculus) (UniProt P18337).
T3 sequence (whole entry): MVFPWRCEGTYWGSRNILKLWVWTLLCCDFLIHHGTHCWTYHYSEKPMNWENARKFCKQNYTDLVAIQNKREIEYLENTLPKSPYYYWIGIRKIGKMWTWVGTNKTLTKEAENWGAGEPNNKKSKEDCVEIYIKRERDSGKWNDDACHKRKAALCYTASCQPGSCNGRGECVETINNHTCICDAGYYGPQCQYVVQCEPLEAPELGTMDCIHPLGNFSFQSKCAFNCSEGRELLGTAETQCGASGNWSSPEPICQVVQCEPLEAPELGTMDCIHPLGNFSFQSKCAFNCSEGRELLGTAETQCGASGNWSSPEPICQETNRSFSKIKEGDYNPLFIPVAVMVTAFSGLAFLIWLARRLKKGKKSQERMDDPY
In words: In vitro inhibitory activity against sialyl Lewis X expressing HL60 cell binding Selectin L at 6 mM concentration. Format: cell-based. Conditions: HL-60.

Assay [4] concerns the target T1, E-selectin (Homo sapiens). The experiment in a line: In vitro inhibitory activity against sialyl Lewis X expressing HL60 cell binding to recombinant human E-selectin at 16.3 mM concentration. Format: cell-based. Conditions: HL-60. The procedure, abridged: as §1
Assay [5] has as its target T4, L-selectin (Mus musculus, UniProt P18337).
T4 sequence (P18337 whole entry): T3 sequence (whole entry)
In words: In vitro inhibitory activity against sialyl Lewis X expressing HL60 cell binding Selectin L. Format: cell-based, HL-60.

Assay [6] addresses T5, P-selectin (Homo sapiens, UniProt P16109).
T5 sequence (P16109 whole entry): T2 sequence (whole entry)
In words: In vitro inhibitory activity against sialyl Lewis X expressing HL60 cell binding Selectin P. Format: cell-based, HL-60.

Assay [7] deals with T1, E-selectin (Homo sapiens). In words: In vitro inhibitory activity against sialyl Lewis X expressing HL60 cell binding to recombinant human E-selectin at 40 mM concentration. Format: cell-based. The note with it: HL-60. Put shortly:
as §1

For assay [8], the target named is T1, E-selectin (Homo sapiens). The experiment in a line: In vitro inhibitory activity against sialyl Lewis X expressing HL60 cell binding to recombinant human E-selectin at 6 mM concentration. Format: cell-based. The note with it: HL-60. The procedure, abridged: as §1
In assay [9] the target is T3, L-selectin (Mus musculus). The experiment in a line: In vitro inhibitory activity against sialyl Lewis X expressing HL60 cell binding to Selectin L at 5 mM concentration. Format: cell-based. The note with it: HL-60.
The target of assay [10] is T6, E-selectin (Homo sapiens, UniProt P16581).
T6 sequence (P16581 whole entry): T1 sequence (whole entry)
The experiment in a line: In vitro inhibition of HL60 (human leukemia) cell binding to human recombinant e-selectin. Format: cell-based, HL-60. Put shortly:
as §1

Assay [11] concerns the target T3, L-selectin (Mus musculus). In words: In vitro inhibitory activity against sialyl Lewis X expressing HL60 cell binding to Selectin L at 7 mM concentration. Format: cell-based. Conditions: HL-60.
Assay [12] addresses T3, L-selectin (Mus musculus). In words: In vitro inhibitory activity against sialyl Lewis X expressing HL60 cell binding to Selectin L at 6 mM concentration. Format: cell-based. The note with it: HL-60.
Assay [13] has as its target T3, L-selectin (Mus musculus). The experiment in a line: In vitro inhibitory activity against sialyl Lewis X expressing HL60 cell binding Selectin L at 1 mM concentration. Format: cell-based. Conditions: HL-60.
Assay [14] addresses T2, P-selectin (Homo sapiens). In words: In vitro inhibitory activity against sialyl Lewis X expressing HL60 cell binding Selectin P at 4 mM concentration. Conditions: HL-60. Format: cell-based.

As for `O=C(N[C@H](Cc1ccccc1)C(=O)O)c1cccc(-c2ccccc2O[C@H]2O[C@H](CO)[C@@H](O)[C@@H](O)[C@@H]2O)c1`, the inhibition (as a rule, the drop in the measured response relative to a control, in per cent) in assay [1] is 14%; in assay [2], 5%; in assay [3], 0%.
As to `O=C(O)CC(NC(=O)c1ccc(-c2ccccc2O[C@H]2O[C@H](CO)[C@@H](O)[C@@H](O)[C@@H]2O)cc1)C(=O)O` (stereo partly drawn), in assay [4], the inhibition is 0%. For the same compound, the values for the IC50 in assay [5] and in assay [6] were 5 mM and 2 mM, respectively.
`OC[C@H]1O[C@H](Oc2ccccc2-c2cccc(Cc3nnn[nH]3)c2)[C@@H](O)[C@H](O)[C@@H]1O`: the inhibition in assay [7] turned out to be 17%.
Consider `O=C(O)C(=O)Nc1cccc(-c2ccccc2O[C@H]2O[C@H](CO)[C@@H](O)[C@@H](O)[C@@H]2O)c1`, for which the inhibition in [8] was determined as 0%.
For `O=C(N[C@@H](Cc1ccccc1)C(=O)O)c1ccc(-c2ccccc2O[C@H]2O[C@H](CO)[C@@H](O)[C@@H](O)[C@@H]2O)cc1`, the inhibition in assay [9] and in assay [2] was 0% each time. For the same compound, in [10], the IC50 (usually the point on the concentration scale where inhibition reaches its midpoint) stood at 3.8 mM.
On to `O=C(O)c1ccc(-c2ccccc2O[C@H]2O[C@H](CO)[C@@H](O)[C@@H](O)[C@@H]2O)cc1`, for which the IC50 in [10] amounted to 14.6 mM. The inhibition in assay [2] and in [11] was 0% in each case.
As for `O=C(O)Cc1ccc(-c2ccccc2O[C@H]2O[C@H](CO)[C@@H](O)[C@@H](O)[C@@H]2O)cc1`, the IC50 in assay [10] turned out to be 2.6 mM. For the same compound, the inhibition in [2] and in [12] was 0% throughout.
Turning to `CC(C(=O)O)c1cccc(-c2ccccc2O[C@H]2O[C@H](CO)[C@@H](O)[C@@H](O)[C@@H]2O)c1` (stereo in doubt; 9s), in [10], the IC50 came to 20 mM.
In turn, `O=C(O)CC[C@H](NC(=O)c1cccc(-c2ccccc2O[C@H]2O[C@H](CO)[C@@H](O)[C@@H](O)[C@@H]2O)c1)C(=O)O` had an inhibition in [9] of 15%. The IC50 in [10] came out at 15.8 mM.
With `O=C(O)CCNC(=O)c1ccc(-c2ccccc2O[C@H]2O[C@H](CO)[C@@H](O)[C@@H](O)[C@@H]2O)cc1`, the inhibition in [13] was 0%. The IC50 in [10] worked out at 36 mM.
With `CCOP(=O)(O)CCCc1cccc(-c2ccccc2O[C@H]2O[C@H](CO)[C@@H](O)[C@@H](O)[C@@H]2O)c1`, the IC50 in assay [10] was 34.4 mM; in assay [6] it was 12.4 mM.
As to `O=C(O)CNC(=O)c1ccc(-c2ccccc2O[C@H]2O[C@H](CO)[C@@H](O)[C@@H](O)[C@@H]2O)cc1`, the IC50 in [10] was 4.6 mM. Moreover, the inhibition in [2] and in assay [12] was 0% each time.
For the compound `Cc1cc(-c2ccccc2O[C@H]2O[C@H](CO)[C@@H](O)[C@@H](O)[C@@H]2O)cc(C)c1OCC(=O)O`, the 50% inhibitory concentration (IC50) in assay [10] came to 8 mM; in assay [6] it was 6.9 mM. Also, in [11], the inhibition worked out at 0%.
Consider `O=C(O)CCC(NC(=O)c1ccc(-c2ccccc2O[C@H]2O[C@H](CO)[C@@H](O)[C@@H](O)[C@@H]2O)cc1)C(=O)O` (stereo partly drawn), for which the inhibition was 0% in [13] and 35% in [14]. In addition, in assay [10], the IC50 was found to be 32 mM.

The record behind these values is ChEMBL document CHEMBL1128216, “Rational design and synthesis of small molecule, non-oligosaccharide selectin inhibitors: (alpha-D-mannopyranosyloxy)biphenyl-substituted carboxylic acids” (J Med Chem, 1995).
